This note sets out measurements from ChEMBL document CHEMBL4014327 (J Med Chem, 2017).

By Papp A→B is commonly meant the apparent permeability from the apical to the basolateral side of a cell layer. The logD is lipophilicity at a set pH, counting ionised and neutral species. As a reminder, the clearance is the volume of plasma or blood freed of the substance per unit of time. A word on the half-life: it is the time needed for the level to fall by half in the phase considered. Low values mean rapid decline, high ones slow decline. As usually defined, the bioavailability is the share of a dose that reaches the circulation, judged against a reference dose that is usually intravenous. Low readings indicate poor availability, high ones good availability. Usually IC50 stands for the concentration at which inhibition is half-maximal. The term inhibition denotes the share of the control response that was lost under treatment. The term fraction unbound denotes free concentration divided by total concentration.

Each structure is given as a SMILES string. In brackets after ≈: the same amount, converted by molar mass. Activity calls are given as the source filed them.

Data set [1] is described as follows: Apparent intrinsic clearance in human liver microsomes. To be noted: read-out: CLH(app). Type of data set: ADME, microsome. On the technique in general: Liver microsomes are vesicles of endoplasmic reticulum, rich in cytochrome P450 enzymes.
The nature of data set [2]: Apparent permeability in RRCK cells from apical to basolateral side. To be noted: dog, MDCK. Type of data set: ADME, cell-based, Canis lupus familiaris, MDCKII-LE. A digest of the protocol:
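RRCK cell monolayer permeability assay; apparent permeability reported in cm/s.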

The nature of data set [3]: Lipophilicity, log D of compound. Type of data set: physicochemical. To be noted: octanol/water.
Data set [4] has as its system Rattus norvegicus. Nature of the data set: Clearance in iv dosed rat. In kind it is ADME, organism-based. The following applies: in vivo.
Data set [5] is described as follows: Half life in rat. Type of data set: ADME. To be noted: in vivo.
A short description of data set [6]: Oral bioavailability in rat. In kind it is ADME, organism-based. The following applies: in vivo.
Data set [7] deals with T1, Interleukin-1 receptor-associated kinase 4 (Homo sapiens, UniProt Q9NWZ3).
T1 sequence (Q9NWZ3 whole entry): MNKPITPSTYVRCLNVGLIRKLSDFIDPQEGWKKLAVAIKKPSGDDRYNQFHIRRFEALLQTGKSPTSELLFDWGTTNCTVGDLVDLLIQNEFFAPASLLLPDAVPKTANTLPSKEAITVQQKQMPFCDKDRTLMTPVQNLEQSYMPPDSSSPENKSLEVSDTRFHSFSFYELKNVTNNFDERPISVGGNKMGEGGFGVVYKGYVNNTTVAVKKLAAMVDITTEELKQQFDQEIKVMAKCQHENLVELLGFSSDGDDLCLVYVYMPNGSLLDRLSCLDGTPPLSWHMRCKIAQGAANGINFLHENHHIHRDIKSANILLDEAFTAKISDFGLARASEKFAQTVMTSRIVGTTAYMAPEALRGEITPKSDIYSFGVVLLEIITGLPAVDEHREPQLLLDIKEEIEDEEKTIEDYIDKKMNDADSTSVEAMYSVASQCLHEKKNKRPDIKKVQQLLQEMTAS
Nature of the data set: Inhibition of N-terminal His6-tagged human full length IRAK4 preincubated for 20 mins followed by biotinylated-AGAGRDKYKTLRQIR substrate addition in presence of ATP measured after 60 mins by DELFIA method.

The target of data set [8] is T2, Interleukin-1 receptor-associated kinase 4 (Homo sapiens) (UniProt Q9NWZ3).
T2 sequence (whole entry): T1 sequence (Q9NWZ3 whole entry)
The following applies: 909 uM.

Data set [9] addresses T2, Interleukin-1 receptor-associated kinase 4 (Homo sapiens). The following applies: 236 uM.
Data set [10] addresses T1, Interleukin-1 receptor-associated kinase 4. In words: Inhibition of IRAK4 in human PBMC assessed as reduction in R848-stimulated TNF alpha production after 3 hrs.
In data set [11] the target is Voltage-gated inwardly rectifying potassium channel KCNH2 (Homo sapiens, UniProt Q12809). In words: Inhibition of human ERG.
Chain of Voltage-gated inwardly rectifying potassium channel KCNH2 (Q12809 whole entry): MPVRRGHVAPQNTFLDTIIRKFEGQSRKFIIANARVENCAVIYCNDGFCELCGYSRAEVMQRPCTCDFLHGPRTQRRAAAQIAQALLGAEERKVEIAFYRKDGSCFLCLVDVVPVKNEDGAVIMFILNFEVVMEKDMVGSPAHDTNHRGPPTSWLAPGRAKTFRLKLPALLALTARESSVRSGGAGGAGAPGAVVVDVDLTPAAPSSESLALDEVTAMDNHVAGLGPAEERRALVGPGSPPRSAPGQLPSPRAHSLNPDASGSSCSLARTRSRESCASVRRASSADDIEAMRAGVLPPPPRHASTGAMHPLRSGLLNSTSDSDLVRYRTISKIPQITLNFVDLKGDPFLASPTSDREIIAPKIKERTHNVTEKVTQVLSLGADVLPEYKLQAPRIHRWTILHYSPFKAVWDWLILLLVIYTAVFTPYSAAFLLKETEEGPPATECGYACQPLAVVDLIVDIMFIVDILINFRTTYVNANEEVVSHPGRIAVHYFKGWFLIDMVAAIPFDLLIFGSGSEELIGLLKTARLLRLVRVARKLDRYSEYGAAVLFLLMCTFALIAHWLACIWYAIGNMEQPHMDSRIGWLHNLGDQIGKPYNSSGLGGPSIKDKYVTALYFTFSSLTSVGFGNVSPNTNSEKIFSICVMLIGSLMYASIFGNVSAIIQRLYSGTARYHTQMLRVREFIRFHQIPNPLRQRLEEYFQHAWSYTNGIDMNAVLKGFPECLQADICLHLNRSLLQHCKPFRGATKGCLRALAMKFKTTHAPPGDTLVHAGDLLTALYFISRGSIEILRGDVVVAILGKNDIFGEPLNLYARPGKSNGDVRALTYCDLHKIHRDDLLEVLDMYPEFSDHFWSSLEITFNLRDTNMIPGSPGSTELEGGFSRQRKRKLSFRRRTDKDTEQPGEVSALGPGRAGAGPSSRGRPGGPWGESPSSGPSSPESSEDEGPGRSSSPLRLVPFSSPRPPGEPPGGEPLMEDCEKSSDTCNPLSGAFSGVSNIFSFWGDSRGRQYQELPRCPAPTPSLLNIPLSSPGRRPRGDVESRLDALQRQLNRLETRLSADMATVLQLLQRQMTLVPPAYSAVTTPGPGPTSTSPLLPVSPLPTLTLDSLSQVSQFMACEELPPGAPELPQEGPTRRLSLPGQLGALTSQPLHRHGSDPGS
The nature of data set [12]: Thermodynamic solubility of compound at pH 6.5. To be noted: buffer, read-out: Therm_solubility. In kind it is physicochemical.
A short description of data set [13]: Fraction unbound in human plasma. In kind it is ADME, cell-free. A digest of the protocol:
(§1)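 Fraction unbound in plasma measured by equilibrium dialysis.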

Data set [14] is described as follows: Fraction unbound in rat plasma. In kind it is ADME, cell-free. A digest of the protocol: as §1
Data set [15] addresses CYP1A2 (Homo sapiens, UniProt P05177). In words: Inhibition of CYP1A2 in human liver microsomes at 3 uM. In kind it is ADME.
In data set [16] the target is CYP2C8 (Homo sapiens, UniProt P10632). Nature of the data set: Inhibition of CYP2C8 in human liver microsomes at 3 uM. Type of data set: ADME.
Chain of CYP2C8 (P10632 whole entry): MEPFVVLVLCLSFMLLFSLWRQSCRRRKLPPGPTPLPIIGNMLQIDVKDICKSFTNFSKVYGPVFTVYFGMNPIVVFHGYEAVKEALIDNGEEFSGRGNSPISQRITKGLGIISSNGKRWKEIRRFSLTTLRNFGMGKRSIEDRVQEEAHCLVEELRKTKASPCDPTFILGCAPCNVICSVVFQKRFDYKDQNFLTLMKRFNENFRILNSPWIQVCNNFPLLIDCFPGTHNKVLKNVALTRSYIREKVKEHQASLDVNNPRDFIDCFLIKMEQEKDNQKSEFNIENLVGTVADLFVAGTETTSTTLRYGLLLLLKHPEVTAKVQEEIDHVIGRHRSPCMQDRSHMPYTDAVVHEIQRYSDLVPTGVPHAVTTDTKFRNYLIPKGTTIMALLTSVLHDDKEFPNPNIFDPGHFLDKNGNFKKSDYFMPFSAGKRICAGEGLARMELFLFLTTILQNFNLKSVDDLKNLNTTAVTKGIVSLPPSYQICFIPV
For data set [17], the target named is CYP2D6 (Homo sapiens, UniProt P10635). Nature of the data set: Inhibition of CYP2D6 in human liver microsomes at 3 uM. Type of data set: ADME.
Chain of CYP2D6 (P10635 whole entry): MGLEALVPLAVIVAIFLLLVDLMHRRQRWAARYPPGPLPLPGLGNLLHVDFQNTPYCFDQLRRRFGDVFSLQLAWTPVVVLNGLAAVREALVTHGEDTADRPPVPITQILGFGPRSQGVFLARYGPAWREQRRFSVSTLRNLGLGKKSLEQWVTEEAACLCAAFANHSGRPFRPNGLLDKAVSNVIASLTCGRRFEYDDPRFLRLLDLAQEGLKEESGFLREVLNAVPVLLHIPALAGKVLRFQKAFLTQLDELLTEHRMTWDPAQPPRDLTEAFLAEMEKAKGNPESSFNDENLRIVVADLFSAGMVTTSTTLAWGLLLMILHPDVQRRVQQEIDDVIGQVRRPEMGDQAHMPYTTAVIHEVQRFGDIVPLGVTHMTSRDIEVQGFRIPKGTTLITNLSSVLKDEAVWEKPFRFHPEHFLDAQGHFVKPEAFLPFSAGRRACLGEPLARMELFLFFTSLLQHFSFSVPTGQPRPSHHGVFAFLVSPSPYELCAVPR
In data set [18] the target is CYP3A4 (Homo sapiens, UniProt P08684). In words: Inhibition of CYP3A4 in human liver microsomes at 3 uM. In kind it is ADME.
Chain of CYP3A4 (P08684 whole entry): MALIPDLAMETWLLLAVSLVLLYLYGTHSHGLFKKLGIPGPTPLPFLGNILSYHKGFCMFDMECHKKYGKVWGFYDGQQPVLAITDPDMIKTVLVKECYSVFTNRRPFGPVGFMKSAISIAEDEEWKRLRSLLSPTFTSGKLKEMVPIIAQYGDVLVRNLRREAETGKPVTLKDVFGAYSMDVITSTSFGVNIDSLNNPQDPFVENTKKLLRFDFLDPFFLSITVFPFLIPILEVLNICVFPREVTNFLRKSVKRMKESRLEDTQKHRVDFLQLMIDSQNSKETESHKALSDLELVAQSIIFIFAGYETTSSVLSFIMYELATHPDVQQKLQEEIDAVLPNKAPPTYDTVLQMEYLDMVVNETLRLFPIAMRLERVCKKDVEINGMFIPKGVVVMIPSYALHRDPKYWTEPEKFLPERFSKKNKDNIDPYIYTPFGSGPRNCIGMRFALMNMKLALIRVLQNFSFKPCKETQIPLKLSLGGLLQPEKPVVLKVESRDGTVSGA
The target of data set [19] is T2, Interleukin-1 receptor-associated kinase 4 (Homo sapiens). In words: Inhibition of IRAK4 in human THP1 cell lysate.
The test system of data set [20] is Rattus norvegicus. Nature of the data set: Antiinflammatory activity in Lewis rat CIA model assessed as reduction in paw swelling at 30 mg/kg, po bid treated on day 11 post immunization for 8 days by plethysmographic method. Type of data set: functional, organism-based. A digest of the protocol:
(§2)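 Female Lewis rats (about 7−9 weeks old, n = 10 per group) immunized on day 0 with bovine type II collagen in incomplete Freund's adjuvant and boosted on day 7. Oral dosing twice daily as solution or suspension in vehicle (0.5% methylcellulose, 2% Tween 80 in water), vehicle-only controls. Paw volume measured daily by plethysmograph, body weight recorded daily.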

Data set [21] has as its system Rattus norvegicus. In words: Antiinflammatory activity in Lewis rat CIA model assessed as reduction in paw swelling at 100 mg/kg, po bid treated on day 11 post immunization for 8 days by plethysmographic method. In kind it is functional, organism-based. In outline:
as §2

Data set [22] concerns the target CYP2C9 (Homo sapiens, UniProt P11712). In words: Inhibition of CYP2C9 in human liver microsomes at 3 uM. In kind it is ADME.
For data set [23], the system named is Rattus norvegicus. Nature of the data set: In vivo receptor occupancy at IRAK4 in spleen of po dosed Lewis rat CIA model measured at 1 hr postdose. Type of data set: functional, organism-based.
In data set [24] the test system is Rattus norvegicus. Nature of the data set: In vivo receptor occupancy at IRAK4 in spleen of Lewis rat CIA model at 100 mg/kg, po measured at 1 hr postdose. In kind it is functional. In outline: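 Lewis female rats (7–9 wk, n = 10/group), immunized with bovine type II collagen/IFA on day 0 and boosted day 7. Oral dosing twice daily in therapeutic mode (started after disease onset), vehicle 0.5% methylcellulose, 2% Tween 80 in water. Spleens sampled 1 h postdose, flash frozen. Kinase occupancy measured by KiNativ profiling with an ATP-competitive probe.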

Chain of CYP2C9 (P11712 whole entry): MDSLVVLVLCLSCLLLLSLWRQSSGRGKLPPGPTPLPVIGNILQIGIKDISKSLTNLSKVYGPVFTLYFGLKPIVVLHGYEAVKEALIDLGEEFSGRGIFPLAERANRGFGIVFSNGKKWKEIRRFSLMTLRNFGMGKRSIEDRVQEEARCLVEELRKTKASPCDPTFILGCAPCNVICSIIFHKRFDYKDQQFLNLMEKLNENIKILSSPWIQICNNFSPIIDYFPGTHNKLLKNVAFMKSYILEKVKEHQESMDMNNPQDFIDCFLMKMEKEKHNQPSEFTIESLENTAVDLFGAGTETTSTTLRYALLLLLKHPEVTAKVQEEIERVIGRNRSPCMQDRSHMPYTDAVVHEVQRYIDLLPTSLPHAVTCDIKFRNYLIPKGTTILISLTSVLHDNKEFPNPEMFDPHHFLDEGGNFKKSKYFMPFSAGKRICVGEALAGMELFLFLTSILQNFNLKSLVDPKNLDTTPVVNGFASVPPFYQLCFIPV
Chain of CYP1A2 (P05177 whole entry): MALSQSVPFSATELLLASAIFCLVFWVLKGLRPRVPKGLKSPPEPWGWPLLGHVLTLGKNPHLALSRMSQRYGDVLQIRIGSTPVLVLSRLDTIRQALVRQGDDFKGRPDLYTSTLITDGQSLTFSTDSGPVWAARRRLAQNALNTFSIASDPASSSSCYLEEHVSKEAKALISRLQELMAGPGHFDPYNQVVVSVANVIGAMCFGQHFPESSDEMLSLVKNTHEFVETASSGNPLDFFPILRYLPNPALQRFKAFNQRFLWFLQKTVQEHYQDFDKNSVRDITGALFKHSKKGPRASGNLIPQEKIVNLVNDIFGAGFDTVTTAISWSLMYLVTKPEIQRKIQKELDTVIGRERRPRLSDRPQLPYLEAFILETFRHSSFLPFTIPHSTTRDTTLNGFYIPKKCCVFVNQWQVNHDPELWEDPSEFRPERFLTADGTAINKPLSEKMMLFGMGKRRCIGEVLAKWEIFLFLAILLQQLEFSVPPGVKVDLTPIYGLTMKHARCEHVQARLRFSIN

Regarding `COc1cc2c(OC[C@H]3NC(=O)[C@@H]4[C@@H](C)[C@@H]43)nccc2cc1C(N)=O`, the microsomal CLint in data set [1] is under 8 µL/min/mg. The Papp A→B in data set [2] worked out at 135 nm/s.
The corresponding values for `COc1cc2c(OC[C@H]3NC(=O)[C@@]4(F)[C@@H]3[C@@H]4C)nccc2cc1C(N)=O` are under 8 µL/min/mg and 163 nm/s.
In the case of `COc1cc2c(OC[C@@H]3CCC(=O)N3)nccc2cc1C(N)=O`, the microsomal CLint in [1] came to 9 µL/min/mg. For the same compound, in [2], the Papp A→B turned out to be 99 nm/s. The compound also yielded a logD in [3] of 0.9. Also, the clearance in data set [4] turned out to be 2.1 L/h/kg. In data set [5], this compound gave a half-life of 1 h. In data set [6], this compound displayed a bioavailability of 44%.
Consider `CC(C)Oc1cc2c(O[C@@H]3CCCNC3)ccnc2cc1C(N)=O`, for which the IC50 in [7] was 0.146 µM. Also, the Papp A→B in data set [2] is 28 nm/s. The compound also gave a logD in data set [3] of 0.4.
`CC(C)Oc1cc2c(OC[C@H]3CCC(=O)N3)nccc2cc1C(N)=O`: in data set [2], the Papp A→B is 105 nm/s.
On to `CC(C)Oc1ccccc1C(N)=O`, for which the IC50 in data set [7] came to 55 µM. For the same compound, the inhibition in data set [8] is over 50%; in [9], over 10%.
Regarding `COc1cc2c(OC[C@H]3NC(=O)[C@@H]4C[C@H]34)nccc2cc1C(N)=O`, in data set [1], the microsomal CLint is under 8 µL/min/mg. Further, the Papp A→B in data set [2] was found to be 117 nm/s.
The corresponding values for `COc1cc2c(OC[C@H]3NC(=O)C[C@H]3C)nccc2cc1C(N)=O` are under 9 µL/min/mg and 105 nm/s.
For `CC[C@@H]1CC(=O)N[C@@H]1COc1nccc2cc(C(N)=O)c(OC)cc12`, in that order: 14 µL/min/mg and 179 nm/s.
Regarding `CCC[C@@H]1CC(=O)N[C@@H]1COc1nccc2cc(C(N)=O)c(OC)cc12`, in data set [1], the microsomal CLint was determined as 44 µL/min/mg. Moreover, the Papp A→B in [2] came to 189 nm/s. In addition, in [10], the IC50 came out at 0.0284 µM.
As to `CC(C)Oc1cc2ccccc2cc1C(N)=O`, the IC50 in [7] is 2.09 µM.
With `CC[C@H]1[C@@H](COc2nccc3cc(C(N)=O)c(OC)cc23)NC(=O)[C@@H]1F`, the microsomal CLint in data set [1] turned out to be 15 µL/min/mg. Moreover, the Papp A→B in data set [2] turned out to be 142 nm/s.
For `CCOc1cc2c(OC[C@@H]3CCC(=O)N3)nccc2cc1C(N)=O`, in that order: 9 µL/min/mg and 106 nm/s.
For `COc1cc2c(OC[C@H]3NC(=O)[C@@H](C)[C@H]3C)nccc2cc1C(N)=O`, in that order: 9 µL/min/mg and 158 nm/s.
Take `COc1cc2c(OC[C@@H]3CCC(=O)N3)cccc2cc1C(N)=O`: the microsomal CLint in data set [1] is 13 µL/min/mg. In [2], the Papp A→B was found to be 142 nm/s. The compound also returned a logD in data set [3] of 1.5.
Consider `CC(C)Oc1cc2c(OC[C@@H]3CCC(=O)N3)nccc2cc1C(N)=O`, for which the microsomal CLint in data set [1] was determined as 10 µL/min/mg. Moreover, in data set [2], the Papp A→B came to 107 nm/s. Also, the IC50 in [11] was over 30 µM. Further, the solubility thermodynamic in [12] turned out to be 78 µM (≈ 26.8 µg/mL). In [4], the clearance came to 1.38 L/h/kg. In addition, the half-life in data set [5] is 1.2 h. In [6], the bioavailability amounted to 57%. The fraction unbound in data set [13] amounted to 0.29; in [14], 0.21. Moreover, the inhibition at 3 µM is under 10% in [15]; under 10% in data set [16]; under 10% in [17]; under 10% in data set [18]; 13.6% in [22]. Besides, the inhibition result in data set [19] was “Active”. Besides, the outcome in data set [20] and in [21] was Active. Further, the Occ entry is “Dose-dependent effect” in data set [23] and 80% in [24].
On to `COc1cc2c(OC[C@H]3NC(=O)[C@H](F)[C@H]3C)nccc2cc1C(N)=O`, for which the microsomal CLint in [1] was 12 µL/min/mg. In addition, the Papp A→B in data set [2] was 104 nm/s.
As for `COC[C@@H]1CC(=O)N[C@@H]1COc1nccc2cc(C(N)=O)c(OC)cc12`, the microsomal CLint in [1] was under 8 µL/min/mg. Also, the Papp A→B in data set [2] was determined as 125 nm/s. In addition, the IC50 in [10] came to 0.373 µM.
Take `COc1cc2c(OC[C@H]3NC(=O)[C@@H](F)[C@H]3C)nccc2cc1C(N)=O`: the microsomal CLint in data set [1] was under 9 µL/min/mg. Also, the Papp A→B in [2] was 99 nm/s.
As to `CC(C)Oc1cc2c(O[C@@H]3CCCNC3)nccc2cc1C(N)=O`, the microsomal CLint in [1] is 11 µL/min/mg. The IC50 in data set [7] worked out at 0.121 µM; in data set [10], 1.55 µM. Besides, the Papp A→B in data set [2] came to 114 nm/s. In [3], this compound had a log distribution coefficient (logD) of 0.7.
In the case of `CC(C)Oc1cc2c(-c3ccc(C#N)cc3)cccc2cc1C(N)=O`, the IC50 in data set [7] is 0.0719 µM.
On to `COc1cc2c(OC[C@H]3NC(=O)[C@H](C)[C@H]3C)nccc2cc1C(N)=O`, for which the microsomal CLint in [1] worked out at 32 µL/min/mg. Also, in data set [2], the Papp A→B is 139 nm/s.
As to `COc1cc2c(OC[C@@H]3CCC(=O)N3)ccnc2cc1C(N)=O`, the microsomal CLint in data set [1] is under 8 µL/min/mg. Moreover, the Papp A→B in data set [2] was determined as 58 nm/s.
